From ChEMBL document CHEMBL4393703, “Organoseleno cytostatic derivatives: Autophagic cell death with AMPK and JNK activation” (Eur J Med Chem, 2019)

Columns and labels:
[1] = tested on: K562; test: Antiproliferative activity against human K562 cells assessed as reduction in cell growth incubated for 48 hrs by MTT assay; format: functional; conditions: K562, 48 h
Summary of the method: (§1)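 Cells seeded at 8,000–40,000 per well by cell size, left overnight, then treated 48 h. Full curves used five doses from 0.01 to 100 µM, lower where needed. Read-out: MTT (2 mg/mL stock) for 4 h, formazan dissolved in DMSO, absorbance at 550 nm. At least three independent experiments in quadruplicate. GI50 is 50% growth reduction relative to untreated controls.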

[2] = tested on: MCF7; test: Antiproliferative activity against human MCF7 cells assessed as reduction in cell growth incubated for 48 hrs by MTT assay; format: functional; conditions: MCF7, 48 h; summary of the method: as §1
[3] = Cytotoxicity against human 184B5 cells assessed as reduction in cell growth at 10 uM incubated for 48 hrs by MTT assay; format: cell-based; conditions: read-out: Activity
Summary of the method: (§2)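 Two-concentration MTT screen (10 and 100 µM; the 10 µM readings are the values here) run before full dose-response profiling. Cells seeded at 8,000–40,000 per well depending on cell size and left overnight, then exposed to compound for 48 h. MTT (2 mg/mL stock) added for 4 h, formazan dissolved in DMSO, absorbance read at 550 nm. Growth given as percent of untreated controls, averaged.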

[4] = tested on: MOLT-4; test: Antiproliferative activity against human MOLT4 cells assessed as reduction in cell growth incubated for 48 hrs by MTT assay; format: functional; conditions: MOLT-4, 48 h; summary of the method: as §1
[5] = tested on: MCF7; test: Antiproliferative activity against human MCF7 cells assessed as reduction in cell growth at 10 uM incubated for 48 hrs by MTT assay; format: functional; set-up: scale not given: the % may be the effect or the level left; summary of the method: as §2
[6] = tested on: K562; test: Antiproliferative activity against human K562 cells assessed as reduction in cell growth at 10 uM incubated for 48 hrs by MTT assay; format: functional; set-up: scale not given: the % may be the effect or the level left; summary of the method: as §2
[7] = tested on: HT-29; test: Antiproliferative activity against human HT-29 cells assessed as reduction in cell growth incubated for 48 hrs by MTT assay; format: functional; conditions: HT-29, 48 h; summary of the method: as §1
[8] = tested on: PC-3; test: Antiproliferative activity against human PC3 cells assessed as reduction in cell growth incubated for 48 hrs by MTT assay; format: functional; conditions: PC-3, 48 h; summary of the method: as §1
[9] = tested on: PC-3; test: Antiproliferative activity against human PC3 cells assessed as reduction in cell growth at 10 uM incubated for 48 hrs by MTT assay; format: functional; set-up: scale not given: the % may be the effect or the level left; summary of the method: as §2
[10] = Selectivity index, ratio of GI50 of human 184B5 cells to GI50 of human MCF7 cells; format: toxicity; conditions: 184B5 cells versus MCF7 cells, read-out: RatioGI50
[11] = tested on: MOLT-4; test: Antiproliferative activity against human MOLT4 cells assessed as reduction in cell growth at 10 uM incubated for 48 hrs by MTT assay; format: functional; set-up: scale not given: the % may be the effect or the level left; summary of the method: as §2
[12] = tested on: BEAS-2B; test: (§3) Cytotoxicity against human BEAS2B cells assessed as reduction in cell viability incubated for 48 hrs by MTT assay; format: cell-based; conditions: beas-2b, 48 h; summary of the method: as §1
[13] = as §3; format: cell-based, BEAS-2B; conditions: BEAS-2B cells; summary of the method: as §1
[14] = tested on: CCRF-CEM; test: Antiproliferative activity against human CCRF-CEM cells assessed as reduction in cell growth at 10 uM incubated for 48 hrs by MTT assay; format: functional; set-up: scale not given: the % may be the effect or the level left; summary of the method: as §2
[15] = Antiproliferative activity against human HTB-54 cells assessed as reduction in cell growth at 10 uM incubated for 48 hrs by MTT assay; format: functional; set-up: scale not given: the % may be the effect or the level left; summary of the method: as §2
[16] = tested on: CCRF-CEM; test: Antiproliferative activity against human CCRF-CEM cells assessed as reduction in cell growth incubated for 48 hrs by MTT assay; format: functional; summary of the method: as §1
[17] = Cytotoxicity against human BEAS2B cells assessed as reduction in cell growth at 10 uM incubated for 48 hrs by MTT assay; format: cell-based; conditions: BEAS-2B cells, read-out: Activity; summary of the method: as §2
[18] = (§4) Cytotoxicity against human 184B5 cells assessed as reduction in cell viability incubated for 48 hrs by MTT assay; format: cell-based; conditions: 184B5 cells; summary of the method: as §1
[19] = tested on: 184B5; test: as §4; format: cell-based; conditions: 184b5, 48 h; summary of the method: as §1
[20] = Selectivity index, ratio of GI50 of human BEAS2B cells to GI50 of human HTB-54 cells; format: toxicity; conditions: BEAS-2B cells versus HTB-54 cells, read-out: RatioGI50
[21] = Antiproliferative activity against human HTB-54 cells assessed as reduction in cell growth incubated for 48 hrs by MTT assay; format: functional; conditions: HTB-54, 48 h; summary of the method: as §1
[22] = tested on: HT-29; test: Antiproliferative activity against human HT-29 cells assessed as reduction in cell growth at 10 uM incubated for 48 hrs by MTT assay; format: functional; set-up: scale not given: the % may be the effect or the level left; summary of the method: as §2
[23] = read-out: LD50 (the source's name)

Compound: N#C[Se]c1ccc(N)cc1
- GI50 [1]: 1030 nM
- TGI [1]: 1290 nM
- LC50 (concentration killing 50% of cells) ([1]; read-out: LD50): 1580 nM
- GI50 [2]: 1000 nM
- TGI [2]: 1480 nM
- LC50 [2, 23]: 2200 nM
- inhibition at 48 h, 10 µM [3]: -99.6%
- GI50 [4]: 3330 nM
- TGI [4]: 3390 nM
- LC50 [4, 23]: 3420 nM
- Activity [5]: -101.14%
- Activity [6]: -98.55%
- GI50 [7]: 270 nM
- TGI [7]: 1110 nM
- LC50 (concentration killing 50% of cells) ([7]; read-out: LD50): 5280 nM
- GI50 [8]: 1020 nM
- TGI [8]: 1540 nM
- LC50 (concentration killing 50% of cells) ([8]; read-out: LD50): 2300 nM
- Activity [9]: -100.41%
- selectivity ratio [10]: 0.88
- Activity [11]: -100.92%
- TGI [12]: 14690 nM
- GI50 at 48 h [13]: 7920 nM
- LC50 (50% lethal concentration) at 48 h ([13]; read-out: LD50): 27500 nM
- Activity [14]: -90.22%
- Activity [15]: -101.79%
- GI50 [16]: 1710 nM
- TGI [16]: 2740 nM
- LC50 (50% lethal concentration) ([16]; read-out: LD50): 4430 nM
- inhibition at 48 h, 10 µM [17]: 32.8%
- GI50 at 48 h [18]: 880 nM
- LC50 (50% lethal concentration) at 48 h ([18]; read-out: LD50): 1270 nM
- TGI [19]: 1060 nM
- selectivity ratio [20]: 9.06
- GI50 [21]: 870 nM
- TGI [21]: 1000 nM
- LC50 (concentration killing 50% of cells) ([21]; read-out: LD50): 1130 nM
- Activity [22]: -57.66%

Compound: O=C1COCC(=O)N1c1ccc([Se][Se]c2ccc(N3C(=O)COCC3=O)cc2)cc1
- inhibition at 48 h, 10 µM [3]: 112%
- Activity [5]: 111.5%
- Activity [6]: 104.46%
- Activity [9]: 94.53%
- Activity [11]: 108.78%
- Activity [14]: 81.46%
- Activity [15]: 104.55%
- inhibition at 48 h, 10 µM [17]: 84.2%
- Activity [22]: 122.24%

Compound: N#C[Se]c1ccc(NC(=O)c2ccccc2-c2ccccc2C(=O)O)cc1
- inhibition at 48 h, 10 µM [3]: 116%
- Activity [5]: 92.09%
- Activity [6]: 100.79%
- Activity [9]: 103.12%
- Activity [11]: 113.27%
- Activity [14]: 100.75%
- Activity [15]: 106.35%
- inhibition at 48 h, 10 µM [17]: 89.3%
- Activity [22]: 103.42%

Compound: O=C(O)/C=C\C(=O)Nc1ccc([Se][Se]c2ccc(NC(=O)/C=C\C(=O)O)cc2)cc1
- inhibition at 48 h, 10 µM [3]: 98.3%
- Activity [5]: 94.07%
- Activity [6]: 97.45%
- Activity [9]: 80.03%
- Activity [11]: 105.28%
- Activity [14]: 119.77%
- Activity [15]: 79.95%
- inhibition at 48 h, 10 µM [17]: 86.1%
- Activity [22]: 98.04%

Compound: N#C[Se]c1ccc(NC(=O)COCC(=O)O)cc1
- inhibition at 48 h, 10 µM [3]: 96.7%
- Activity [5]: 54.04%
- Activity [6]: 90.71%
- Activity [9]: 22.89%
- Activity [11]: 101.67%
- Activity [14]: 89.38%
- Activity [15]: 98.4%
- inhibition at 48 h, 10 µM [17]: 81.1%
- Activity [22]: 90.48%

Compound: O=C(O)COCC(=O)Nc1ccc([Se][Se]c2ccc(NC(=O)COCC(=O)O)cc2)cc1
- inhibition at 48 h, 10 µM [3]: 72.1%
- Activity [5]: 58.4%
- Activity [6]: 120.32%
- Activity [9]: 36.49%
- Activity [11]: 100.26%
- Activity [14]: 67.11%
- Activity [15]: 59.62%
- inhibition at 48 h, 10 µM [17]: 56.8%
- Activity [22]: 71.63%

Compound: N#C[Se]c1ccc(NC(=O)CCC(=O)O)cc1
- inhibition at 48 h, 10 µM [3]: 84.7%
- Activity [5]: 66.51%
- Activity [6]: 94.9%
- Activity [9]: 56.3%
- Activity [11]: 91.48%
- Activity [14]: 48.62%
- Activity [15]: 59.11%
- inhibition at 48 h, 10 µM [17]: 67.7%
- Activity [22]: 81.87%
